According to article PMC4104500 (Biochemistry, 2013):
Values belong to the molecule of their own block, whether it stands above or below them.

Experiments:
[1] = target: Human wild type CIB1 (calcium and integrin binding protein 1) (human) (UniProt Q99828); experiment: ITC
[2] = target: T1, CIB1 (Homo sapiens, UniProt Q99828); experiment: Isothermal titration calorimetry; format: binding
T1 sequence (Q99828 1-191): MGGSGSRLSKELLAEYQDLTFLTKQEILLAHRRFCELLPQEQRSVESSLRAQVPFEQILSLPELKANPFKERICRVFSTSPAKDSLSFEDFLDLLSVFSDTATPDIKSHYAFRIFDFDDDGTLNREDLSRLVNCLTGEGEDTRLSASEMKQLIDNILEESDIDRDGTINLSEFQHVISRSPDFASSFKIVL
Method in brief: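 Recombinant CIB1 from E. coli BL21(DE3), His tag removed by TEV, dialyzed into 50 mM HEPES pH 7.4, 150 mM NaCl, 0.1 mM CaCl₂ unless otherwise noted, at 100 µM in cell. Peptides (0.8–1 mM, same buffer) injected as 10 µL every 300 s at 15 °C or 26 °C. Dilution heats taken from post-saturation injections; one-site fit; TΔS and ΔG calculated.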

[3] = target: T2, Human wild type CIB1 (calcium and integrin binding protein 1) (human, UniProt Q99828 1-191); experiment: ITC
T2 sequence (looked up): T1 sequence (Q99828 1-191)

[4] = target: T2, Human wild type CIB1 (calcium and …); experiment: pull-down
[5] = ITC buffer without any NaCl, calculated value

Molecule: integrin α4 cytoplasmic tail (CT) peptide
dH [1]: 7.82 kcal/mol

Molecule: IILLLWKCGFFKRARTRALYEAKRQKAEMKSQPSETERLTDDY [integrin α3 cytoplasmic tail (CT) peptide]
Kd [3]: 5.1 µM
dH [3]: 1 kcal/mol
stoichiometry N [3]: 1

Molecule: LIYILYKLGFFKRSLPYGTAMEKAQLKPPATSDA [integrin α5 cytoplasmic tail (CT) peptide]
Kd [3]: 6.9 µM
dH [3]: 5.11 kcal/mol
stoichiometry N [3]: 0.9

Molecule: LVLAMWKVGFFKRNRPPLEEDDEEGE (domain or fragment, human, UniProt P08514 1014-1039, looked up) [MBP-αIIb cytoplasmic tail fusion protein]
binding result [4]: binds

Molecule: LVFVMYRMGFFKRVRPPQEEQEREQLQPHENGEGNSET (domain or fragment, human, UniProt P06756 1011-1048, looked up) [MBP-αV cytoplasmic tail fusion protein]
binding result [4]: binds

Further lines, results first:

TΔS ([2]; ITC buffer with 150 mM NaCl, calculated from ΔG = ΔH − TΔS): 4.09 kcal/mol
ΔG ([2]; ITC buffer with 150 mM NaCl, calculated from ΔG = −RT ln Ka): -7.98 kcal/mol
TΔS [2, 5]: -0.574 kcal/mol
ΔG [2, 5]: -7.58 kcal/mol
Molecule: αIIb: synthetic cytoplasmic tail (CT) peptide of integrin αIIb; sequence in Table S1

Kd [3]: 3.2 µM
dH [3]: 1.96 kcal/mol
stoichiometry N [3]: 1.1
B1: integrin αL cytoplasmic tail (CT) peptide (peptide)
chain: IFIVLYKVGFFKRNLKEKMEAGRGVPNGIPAEDSEQLASGQEAGDPGCLKPLHEKDSESGGGKD

Kd [3]: 4.3 µM
dH [3]: 1.74 kcal/mol
stoichiometry N [3]: 0.9
Molecule: LVFVMYRMGFFKRVRPPQEEQEREQLQPHENGEGNSET [integrin αV cytoplasmic tail (CT) peptide, wild type]
